Legend:
Rattus norvegicus [1] = assay: Biodistribution of compound in rat bone marrow at 360 min after intravenous administration; format: ADME, organism-based; conditions: in vivo, 6 h
Summary of the method: (§1)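 Time course in Sprague-Dawley rats after lateral tail-vein injection of the 99mTc complex in normal saline (~12.5 μCi/mL) at ~25 μCi/kg. Tissues were sampled at the stated times, washed with saline, blotted, weighed and γ-counted to give percent injected dose per g. Values are averages of male and female rats.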

Rattus norvegicus [2] = assay: Biodistribution of compound in rat lungs at 1440 min after intravenous administration; format: ADME, organism-based, Lung; conditions: in vivo, 24 h
Summary of the method: (§2)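 Rats received the 99mTc complex in normal saline (~12.5 μCi/mL) by lateral tail vein injection at ~25 μCi/kg and were killed by cervical dislocation at the stated time. Tissues were washed with saline, blotted, weighed and γ-counted to give percent injected dose/g. Time-course values are averages of male and female rats.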

Rattus norvegicus [3] = assay: Biodistribution of compound in rat liver after 5 min of administration.; format: ADME, organism-based; conditions: in vivo
Summary of the method: (§3)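 Female Sprague-Dawley rats (150–200 g) received the complex in normal saline (~12.5 μCi/mL) through a lateral tail vein at ~25 μCi/kg. Rats were killed by cervical dislocation 5 min after injection. Tissues were washed with saline, blotted, weighed and γ-counted to give percent injected dose/g tissue.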

[4] = Biodistribution of compound in rat muscle after 5 min of administration.; format: ADME, organism-based, Muscle tissue; conditions: in vivo; summary of the method: as §3
Rattus norvegicus [5] = assay: Biodistribution of compound in rat bone at 5 min after intravenous administration; format: ADME, organism-based, Bone element; conditions: in vivo; summary of the method: as §1
Rattus norvegicus [6] = assay: Biodistribution of compound in rat eye at 180 min after intravenous administration; format: ADME, organism-based; conditions: in vivo, 3 h; summary of the method: as §1
Rattus norvegicus [7] = assay: Biodistribution of compound in rat gonads at 90 min after intravenous administration; format: ADME, organism-based, Gonad; conditions: in vivo, 1.5 h; summary of the method: as §1
Rattus norvegicus [8] = assay: Biodistribution of compound in rat lungs at 180 min after intravenous administration; format: ADME, organism-based, Lung; conditions: in vivo, 3 h; summary of the method: as §2
Rattus norvegicus [9] = assay: Biodistribution of compound in rat blood at 90 min after intravenous administration; format: ADME, organism-based; conditions: in vivo, 1.5 h; summary of the method: as §1
Rattus norvegicus [10] = assay: Biodistribution of compound in rat blood at 360 min after intravenous administration; format: ADME, organism-based; conditions: in vivo, 6 h; summary of the method: as §1
Rattus norvegicus [11] = assay: Biodistribution of compound in rat bone at 1440 min after intravenous administration; format: ADME, organism-based, Bone element; conditions: in vivo, 24 h; summary of the method: as §1
Rattus norvegicus [12] = assay: Biodistribution of compound in rat gonads at 180 min after intravenous administration; format: ADME, organism-based, Gonad; conditions: in vivo, 3 h; summary of the method: as §1
Rattus norvegicus [13] = assay: Biodistribution of compound in rat liver at 45 min after intravenous administration; format: ADME, organism-based; conditions: in vivo, 0.75 h; summary of the method: as §2
Rattus norvegicus [14] = assay: Biodistribution of compound in rat eye at 1440 min after intravenous administration; format: ADME, organism-based; conditions: in vivo, 24 h; summary of the method: as §1
Rattus norvegicus [15] = assay: Biodistribution of compound in rat liver at 180 min after intravenous administration; format: ADME, organism-based; conditions: in vivo, 3 h; summary of the method: as §1
Rattus norvegicus [16] = assay: Biodistribution of compound in rat urine at 1440 min after intravenous administration; format: ADME, organism-based; conditions: in vivo, 24 h; summary of the method: as §2
Rattus norvegicus [17] = assay: Biodistribution of compound in rat blood at 5 min after intravenous administration; format: ADME, organism-based; conditions: in vivo; summary of the method: as §1
Rattus norvegicus [18] = assay: Biodistribution of compound in rat heart at 5 min after intravenous administration; format: ADME, organism-based; conditions: in vivo; summary of the method: as §1
Rattus norvegicus [19] = assay: Biodistribution of compound in rat feces at 1440 min after intravenous administration; format: ADME, organism-based; conditions: in vivo, 24 h
Rattus norvegicus [20] = assay: Biodistribution of compound in rat lung after 5 min of administration.; format: ADME, organism-based; conditions: in vivo; summary of the method: as §3
Rattus norvegicus [21] = assay: Biodistribution of compound in rat bone marrow at 1440 min after intravenous administration; format: ADME, organism-based; conditions: in vivo, 24 h; summary of the method: as §1
Rattus norvegicus [22] = assay: Biodistribution of compound in rat blood after 5 min of administration.; format: ADME, organism-based; conditions: in vivo; summary of the method: as §3
Rattus norvegicus [23] = assay: Biodistribution of compound in rat muscle at 45 min after intravenous administration; format: ADME, organism-based, Muscle tissue; conditions: in vivo, 0.75 h; summary of the method: as §2
Rattus norvegicus [24] = assay: Biodistribution of compound in rat heart at 360 min after intravenous administration; format: ADME, organism-based; conditions: in vivo, 6 h; summary of the method: as §1
Rattus norvegicus [25] = assay: Biodistribution of compound in rat lungs at 360 min after intravenous administration; format: ADME, organism-based, Lung; conditions: in vivo, 6 h; summary of the method: as §2
Rattus norvegicus [26] = assay: Biodistribution of compound in rat kidney at 180 min after intravenous administration; format: ADME, organism-based; conditions: in vivo, 3 h; summary of the method: as §1
Rattus norvegicus [27] = assay: Biodistribution of compound in rat liver at 90 min after intravenous administration; format: ADME, organism-based; conditions: in vivo, 1.5 h; summary of the method: as §2
Rattus norvegicus [28] = assay: Biodistribution of compound in rat blood at 1440 min after intravenous administration; format: ADME, organism-based; conditions: in vivo, 24 h; summary of the method: as §1
Rattus norvegicus [29] = assay: Biodistribution of compound in rat muscle at 90 min after intravenous administration; format: ADME, organism-based, Muscle tissue; conditions: in vivo, 1.5 h; summary of the method: as §2
Rattus norvegicus [30] = assay: Biodistribution of compound in rat muscle at 180 min after intravenous administration; format: ADME, organism-based, Muscle tissue; conditions: in vivo, 3 h; summary of the method: as §2
Rattus norvegicus [31] = assay: Biodistribution of compound in rat lungs at 5 min after intravenous administration; format: ADME, organism-based, Lung; conditions: in vivo; summary of the method: as §2
Rattus norvegicus [32] = assay: Biodistribution of compound in rat bone marrow at 45 min after intravenous administration; format: ADME, organism-based; conditions: in vivo, 0.75 h; summary of the method: as §1
Rattus norvegicus [33] = assay: Biodistribution of compound in rat muscle at 1440 min after intravenous administration; format: ADME, organism-based, Muscle tissue; conditions: in vivo, 24 h; summary of the method: as §2
Rattus norvegicus [34] = assay: Biodistribution of compound in rat blood at 45 min after intravenous administration; format: ADME, organism-based; conditions: in vivo, 0.75 h; summary of the method: as §1
Rattus norvegicus [35] = assay: Biodistribution of compound in rat heart at 45 min after intravenous administration; format: ADME, organism-based; conditions: in vivo, 0.75 h; summary of the method: as §1
Rattus norvegicus [36] = assay: Biodistribution of compound in rat heart after 5 min of administration.; format: ADME, organism-based; conditions: in vivo; summary of the method: as §3

Bis(1,2,3,5-tetramethylbenzene)technetium
Dose/g (Rattus norvegicus [1]): 0.11 % dose/organ
Dose/g (Rattus norvegicus [2]): 0.18 % dose/organ
Dose/g (Rattus norvegicus [3]): 0.67%
Dose/g [4]: 0.61%
Dose/g (Rattus norvegicus [5]): 3.8 % dose/organ
Dose/g (Rattus norvegicus [6]): 0.02 % dose
Dose/g (Rattus norvegicus [7]): 0.074 % dose
Dose/g (Rattus norvegicus [8]): 0.81 % dose/organ
Dose/ml (Rattus norvegicus [9]): 0.3 % dose
Dose/ml (Rattus norvegicus [10]): 0.15 % dose
Dose/g (Rattus norvegicus [11]): 1.7 % dose/organ
Dose/g (Rattus norvegicus [12]): 0.58 % dose
Dose/g (Rattus norvegicus [13]): 4 % dose
Dose/g (Rattus norvegicus [14]): 0.01 % dose/organ
Dose/g (Rattus norvegicus [15]): 1 % dose/organ
Dose/ml (Rattus norvegicus [16]): 20 % dose
Dose/ml (Rattus norvegicus [17]): 1.06 % dose
Dose/g (Rattus norvegicus [18]): 2.51 % dose
Dose/g (Rattus norvegicus [19]): 30 % dose
Dose/g (Rattus norvegicus [20]): 1.3%
Dose/g (Rattus norvegicus [21]): 0.1 % dose/organ
Dose/g (Rattus norvegicus [22]): 0.1%
Dose/g (Rattus norvegicus [23]): 30 % dose/organ
Dose/g (Rattus norvegicus [24]): 2.81 % dose
Dose/g (Rattus norvegicus [25]): 0.7 % dose/organ
Dose/g (Rattus norvegicus [26]): 2 % dose
Dose/g (Rattus norvegicus [27]): 2.5 % dose/organ
Dose/ml (Rattus norvegicus [28]): 0.07 % dose
Dose/g (Rattus norvegicus [29]): 42 % dose/organ
Dose/g (Rattus norvegicus [30]): 44 % dose/organ
Dose/g (Rattus norvegicus [31]): 1.4 % dose/organ
Dose/g (Rattus norvegicus [32]): 0.24 % dose/organ
Dose/g (Rattus norvegicus [33]): 56 % dose/organ
Dose/ml (Rattus norvegicus [34]): 0.51 % dose
Dose/g (Rattus norvegicus [35]): 2.83 % dose
Dose/g (Rattus norvegicus [36]): 3.4%

Source: ChEMBL document CHEMBL1125797, “Synthesis, characterization and myocardial uptake of cationic bis(arene)technetium(I) complexes” (J Med Chem, 1991)
